# Results from ChEMBL document CHEMBL2016503, “Design and synthesis of 4-O-methylhonokiol analogs as inhibitors of cyclooxygenase-2 (COX-2) and PGF₁ production” (Bioorg Med Chem, 2012).
# Tests used:
# [1] = target: T1, Prostaglandin G/H synthase 2 (Homo sapiens) (UniProt P35354); settings: at 100 nM;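 note: recombinant enzyme with arachidonic acid substrate, compound preincubated 10 min before substrate, product read by EIA after 2 min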
# T1 sequence (whole entry): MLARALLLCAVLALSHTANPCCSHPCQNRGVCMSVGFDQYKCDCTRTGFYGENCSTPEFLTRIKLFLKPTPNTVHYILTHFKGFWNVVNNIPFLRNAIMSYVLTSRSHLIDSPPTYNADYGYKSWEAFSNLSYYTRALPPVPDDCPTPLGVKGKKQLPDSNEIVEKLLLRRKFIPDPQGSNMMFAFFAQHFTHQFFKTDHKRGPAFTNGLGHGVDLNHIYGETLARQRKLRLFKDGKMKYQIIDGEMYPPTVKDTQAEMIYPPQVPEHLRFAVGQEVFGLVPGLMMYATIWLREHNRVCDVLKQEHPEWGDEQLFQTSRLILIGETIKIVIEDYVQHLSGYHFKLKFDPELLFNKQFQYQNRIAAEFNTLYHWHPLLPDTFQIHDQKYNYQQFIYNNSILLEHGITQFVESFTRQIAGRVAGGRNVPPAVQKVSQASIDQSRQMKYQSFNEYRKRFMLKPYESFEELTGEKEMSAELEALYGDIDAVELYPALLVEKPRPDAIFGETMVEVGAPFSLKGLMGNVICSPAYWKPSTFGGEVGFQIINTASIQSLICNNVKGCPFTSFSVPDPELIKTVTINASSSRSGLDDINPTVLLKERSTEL
# [2] = test system: RAW264.7; experiment: Cytotoxicity against mouse RAW264.7 cells assessed as cell viability by propidium iodide staining based FACS-flow cytometry
# How it was run: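 RAW264.7 macrophages were grown in DMEM with heat-inactivated 10% FBS, penicillin and streptomycin at 37 °C under 5% CO₂. Viability was assessed by propidium iodide nuclear staining at 1 µg/ml, followed by flow cytometry. PI-stained cells were counted as dead.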
# [3] = test system: RAW264.7; experiment: Inhibition of LPS-induced NO production in mouse RAW264.7 cells after 24 hrs by Griess assay; assay type: functional, cell-based; settings: RAW264.7, 24 h
# How it was run: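 RAW264.7 macrophages were grown in DMEM with heat-inactivated 10% FBS, penicillin and streptomycin at 37 °C under 5% CO₂. Cells were stimulated with LPS for 24 h with or without compound. Culture medium was mixed with an equal volume of 0.05% sulfanilamide and 0.05% N-(1-naphthyl)ethylenediamine, and absorbance was read at 540 nm. Nitrite was quantified against a sodium nitrite standard curve.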
inhibition [1],IC50 [3],Structure (SMILES),IC50 [2]
39%,24 µM,C=CCc1ccc(OC(C)=O)c(-c2ccc(OC)c(CC=C)c2)c1,29 µM
44%,> 100 µM,C=CCc1ccc(OCC=C(C)C)c(-c2ccc(OC)c(CC=C)c2)c1,> 100 µM
41%,13 µM,COc1ccc(-c2cc(CC=C(C)C)ccc2O)cc1CC=C(C)C,15 µM
57%,18 µM,C=CCc1ccc(O)c(-c2ccc(OC)c(CC=C)c2)c1 [METHYLHONOKIOL],27 µM
23%,78 µM,C=CCc1ccc(OC(C)C)c(-c2ccc(OC)c(CC=C)c2)c1,> 100 µM
46%,40 µM,C=CCc1ccc(OC)c(-c2ccc(OC)c(CC=C)c2)c1,> 100 µM
52%,28 µM,C=CCc1cc(Br)c(O)c(-c2ccc(OC)c(CC=C)c2)c1,33 µM
–,41 µM,C=CCc1ccc(O)c(-c2ccc(OC)c(CCCO)c2)c1,53 µM

# The next lines start with the molecule.
Structure (SMILES),inhibition [1],IC50 [3],IC50 [2]
C=CCc1ccc(OC(=O)N(C)Cc2ccccc2)c(-c2ccc(OC)c(CC=C)c2)c1,63%,33 µM,44 µM
CCCc1ccc(O)c(-c2ccc(OC)c(CCC)c2)c1,46%,11 µM,13 µM
C=CCc1ccc(O)c(-c2cc(CCC)on2)c1,39%,61 µM,81 µM
CCCc1cc(-c2cc(Br)ccc2O)no1,35%,63 µM,63 µM
C=CCNC(=O)Oc1ccc(CC=C)cc1-c1ccc(OC)c(CC=C)c1,48%,> 100 µM,> 100 µM
Cc1ccc(-c2cc(C(F)(F)F)nn2-c2ccc(S(N)(=O)=O)cc2)cc1 [CELECOXIB],–,12.1 µM,11.1 µM
C=CCn1cc(-c2cc(CCC)ccc2O)nn1,22%,> 50 µM,> 50 µM
CCCc1ccc(O)c(-c2cn(CC3CCC3)nn2)c1,33%,33 µM,> 50 µM
C=CCc1cc(Cl)c(O)c(-c2ccc(OC)c(CC=C)c2)c1,–,40 µM,81 µM
COc1ccc(-c2cc(CC3CO3)ccc2O)cc1CC1CO1 (configuration not stated),58%,24 µM,64 µM
C=CCc1ccc(OC(=O)NCc2ccccc2)c(-c2ccc(OC)c(CC=C)c2)c1,65%,> 100 µM,> 100 µM
C=CCc1ccc(O)c(-c2cc(CO)on2)c1,38%,36 µM,> 50 µM
